Assay results from different studies.
Compare with care: the assays were run in different laboratories.
Target: Glycogen synthase kinase-3 beta (GSK3B, Homo sapiens, UniProt P49841)
Method: competition with immobilised ligand

O=C(c1ccc(Nc2ncc(Cl)c(-c3cc4ccccc4s3)n2)cc1)N1CCC(N2CCCC2)CC1  remaining binding (binding; 1 µM): 37%
CN(C)C(=O)Cn1cc(-c2nc(C3(c4ccc(-c5cnc(N)nc5)cc4)CC3)no2)cn1  remaining binding (cell-free assay; 1 µM): 81%
C[C@H]1CCN(c2nccc(-c3cnn4ncccc34)n2)C1  remaining binding (binding; 1 µM): 98%
C[C@@H]1CN(c2ccc3ncc(-c4ccc5[nH]nc(C6CC6)c5c4)n3n2)C[C@H](C)O1  remaining binding (binding; 50 nM): 76%
COc1cnc(Nc2cccc(S(N)(=O)=O)c2)nc1N1CCN(c2ccccc2)CC1  remaining binding (binding; 1 µM): 97%
C[C@H](c1ccnc(Nc2nc3ccc(-c4cc(N(C)C)ncn4)cc3[nH]2)c1)N1CCN(C(=O)CC(F)(F)F)CC1  remaining binding (cell-free assay; 0.1 µM): 100%
CCN1CCN(Cc2ccc(C(=O)Nc3ccc(C)c(Oc4ccc5c(c4)CC(=O)N5)c3)cc2C(F)(F)F)CC1  remaining binding (binding; 1 µM): 100%
O=C(NCCCN1CCOCC1)c1ccc(Nc2ncc(Cl)c(-c3ccc(Cl)s3)n2)cc1  remaining binding (binding; 1 µM): 95%
c1cncc(-c2cccc(Nc3nccc(NC4CCCCC4)n3)c2)c1  remaining binding (binding; 10 µM): 89%
Cc1cc(NC(=O)c2cccc(S(F)(F)(F)(F)F)c2)cc(-n2ccn3nc(-c4cccnc4)cc23)c1  remaining binding (cell-free assay; 1 µM): 85.4%
COC(=O)Nc1nc2ccc(C(=O)c3ccccc3)cc2[nH]1  remaining binding (cell-free assay; 10 µM): 35%
Cn1nc(C(=O)NCc2ccc(C(=O)O)cc2)cc1-c1ccc2[nH]ccc2c1  remaining binding (cell-free assay; 0.1 µM): 78%
COc1cnc(Nc2cccc(S(N)(=O)=O)c2)nc1N1CCN(c2ccccc2)C(=O)C1  remaining binding (binding; 1 µM): 91%
O=C(NCC1CCOCC1)c1n[nH]cc1NC(=O)c1c(F)cccc1F  remaining binding (binding; 1 µM): 0.2%
COc1ncc2cc3ccccc3nc2c1C#N  remaining binding (cell-free assay; 5 µM): 99%
O=C(NCCCN1CCOCC1)c1ccc(Nc2nccc(-c3cc4ccccc4s3)n2)cc1  remaining binding (binding; 1 µM): 73%
C[C@@H](c1ccc(-n2cnc3c(N)ncnc32)cc1)N1CCc2nn(C)c(Cc3ccccc3)c2C1=O  remaining binding (binding; 0.1 µM): 58%
CC(C)CC(=O)N1CCc2nc(-c3ccc(Br)cc3)nc(N(C)Cc3ccccc3)c2C1  remaining binding (cell-free assay; 0.1 µM): 100%
c1cnn2ncc(-c3ccnc(N4CCC45COC5)n3)c2c1  remaining binding (binding; 1 µM): 77%
